Sampled rows, rich in hits. Any-hit rate of the full collection: about 1.8%.
M4 antag – blocks acetylcholine activation of human M4 receptor; P08173; CHO-hM4 cells, ACh EC80, Fluo-8 calcium fluorescence; inhibition, % at 3 µM; 0.73% of 360,000 active;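 active means inhibition above its plate's cutoff, the mean inhibition of sample wells plus 3 SD, cut at about 27% in these data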
Target sequence (P08173 whole entry, looked up): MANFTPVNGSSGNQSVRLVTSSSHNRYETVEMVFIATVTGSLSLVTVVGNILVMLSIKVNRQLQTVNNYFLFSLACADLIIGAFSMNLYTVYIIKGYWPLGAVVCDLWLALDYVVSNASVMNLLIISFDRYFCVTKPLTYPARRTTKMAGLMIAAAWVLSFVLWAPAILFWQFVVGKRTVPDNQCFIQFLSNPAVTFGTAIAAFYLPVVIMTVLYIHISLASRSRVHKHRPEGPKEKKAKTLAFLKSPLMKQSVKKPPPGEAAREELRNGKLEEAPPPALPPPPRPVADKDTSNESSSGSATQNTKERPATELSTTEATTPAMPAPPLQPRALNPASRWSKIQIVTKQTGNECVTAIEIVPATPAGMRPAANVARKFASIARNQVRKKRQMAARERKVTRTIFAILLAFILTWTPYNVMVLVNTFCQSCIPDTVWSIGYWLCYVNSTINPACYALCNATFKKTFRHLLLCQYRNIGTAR
CHRM5 agonist – agonists of human muscarinic M5 receptor (CHRM5); CHO-K1 hM5 cells, Fluo-8 calcium fluorescence; 0% DMSO wells, 100% maximal acetylcholine response; activation, % at 3 µM; P08912; AID 624037; 0.19% of 360,000 active;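 active means activation above the run's mean over test compounds plus 3 SD, cut at about 23% in these data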;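 further: signal is peak over basal fluorescence ratio across the kinetic read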
M5 PAM – CHRM5 positive allosteric modulation; activation, % at 3 µM; 0.3% of 360,000 active; CHO-K1 hM5, Fluo-8 calcium, ACh EC20 PAM; 0% = ACh EC20, 100% = ACh EC100;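 active means activation above the run cutoff, the mean activation of all test compounds plus 3 SD, cut at about 18% in these data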
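Assay system: CHO-K1 hM5 cells. Also added: acetylcholine at EC20 concentration, added after compound. Dosing: 3 µM, single dose. Times: compound preincubation 140 s before EC20 acetylcholine addition. Signal: Fluo-8 calcium fluorescence. Measure: % activation relative to EC20 and EC100 ACh responses. Repeats: singlicate, one well per test compound.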
CHRM5 antagonist – blocks acetylcholine activation of human M5 receptor. P08912. CHO-hM5 cells, Fluo-8 calcium fluorescence, ACh EC80. inhibition, % at 3 µM. 0.59% of 360,000 active. AID 624040;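 active means inhibition above a per-plate cutoff, the mean of that plate's test compounds plus 3 SD, cut at about 27% in these data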
M4 PAM – CHRM4 positive allosteric modulation. CHO-K1 hM4/Gqi5, Fluo-8 calcium fluorescence, ACh EC20; 0% = ACh EC20, 100% = maximal ACh. P08173. 0.4% of 360,000 active. activation, % at 3 µM;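 active means activation above its plate's cutoff, the mean activation of sample wells plus 3 SD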
CHRM4 agonist – CHRM4 agonism in calcium assay. CHO-K1 hM4/Gqi5, Fluo-8 calcium fluorescence; vehicle 0%, full acetylcholine response 100%. P08173. 0.14% of 360,000 active. activation, % at 3 µM;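 active means activation above the run mean over all test wells plus 3 SD, cut at about 32% in these data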;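 further: peak over basal fluorescence ratio per well then scaled between controls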
Of the large screens only hits and unclear results are named; the others gave an inactive call; ! = a repeat was not active.

CCOC(=O)[C@]12CCCC=C1N(CCc1ccc(OC)c(OC)c1)C(=O)[C@H](CC(=O)N1CCCC1)C2	none
CO/N=C/c1ccc(N2CCN(C(=O)c3ccc(F)cc3)CC2)c([N+](=O)[O-])c1	M4 antag 55.7, M4 PAM 57.1
CCc1nc2ccc(C(=O)NCc3ccccc3OC)cn2c1N(C)Cc1ccc(N(C)C)cc1	none
CCCCOc1ccc(C(O)(CCN2CCOCC2)c2ccccc2)cc1 (centres undefined)	none
CCN(CC)c1ccc(C=Nc2cc(C)ccc2C)c(O)c1	M4 PAM 25
O=C(COc1ccccc1)N(Cc1nnc(-c2ccccc2Cl)o1)C1CC1	none
Cc1ccc(NC2CCCN(C(=O)CCc3ccncc3)C2)cc1C (centres undefined)	none
c1ccc(C(CN2CCOCC2)c2ccccc2)cc1	CHRM5 antagonist 99
CC(=O)C[C@@H](O)CC(=O)[C@H]1OC(=O)CC/C=C\Cc2ccccc21	none
COc1cc(-n2c(=O)c3ccccc3n(Cc3ccccc3)c2=O)cc(OC)c1OC	M5 PAM 30, CHRM5 antagonist 30
O=C(COC(=O)c1ccc(O)cc1)Nc1ccccc1-c1ccccc1	CHRM5 antagonist 35.2
COc1ccc(NS(=O)(=O)c2ccc(C(=O)N(C)Cc3cccs3)cc2)cc1	CHRM5 agonist 26
CCN(CC)CCC/C(=N\O)C(O)(c1ccccc1)c1ccccc1	M4 antag 79.5, CHRM5 antagonist 45.1
CC(=O)c1ccc(OCc2nnn(CC(=O)O)c2-c2ccccc2)cc1	none
COc1ccc(CC(=O)NC(=S)Nc2cccc(CO)c2)cc1	CHRM5 agonist 31.1
COc1ccccc1CN1CC(=O)N2CSC[C@H]2C1=O	none
CCC(C)[C@H](NC(=O)C1CC(=O)N(c2ccc3c(c2)OCCO3)C1)C(=O)N1CCCCC1 (some centres undefined)	none
Cc1cnc(NC(=O)CSc2ncc(-c3ccccc3)n2Cc2ccco2)s1	CHRM5 agonist 25.9
Cc1cccn2c(=O)c(C=O)c(N3CCCCC3)nc12	M5 PAM 19.8
O=C(NCCO[N+](=O)[O-])c1cccnc1	M4 antag 74, CHRM5 antagonist 38
CCOC(=O)N1CCC(N(CCN(C)C)C(=S)Nc2ccccc2OC)CC1	none
COc1cc2c(cc1NC(=O)C(F)(F)F)-c1ccc(NC(=O)C(F)(F)F)cc1C2	none
CCOc1ccc(CNC(=O)c2cccc(NC(=O)C3=C(C)OCCS3)c2)cc1	CHRM5 antagonist 30
O=C(NN1C(=O)C2C(c3ccccc3)C=CC(c3ccccc3)C2C1=O)c1cccc(Br)c1 (centres undefined)	CHRM5 antagonist 36.9
CC(CN1CCCCC1)OC(=O)C(C)(c1ccccc1)c1ccccc1 (centres undefined)	CHRM5 antagonist 40
CC1=C/C(=N\OS(=O)(=O)c2ccccc2)C(C(C)C)=CC1=O	CHRM5 agonist 27, CHRM5 antagonist 79
CCc1ccc(NC(=O)C(CC)c2ccccc2)cc1 (centres undefined)	CHRM5 agonist 24
O=C(NNC1CC(=O)N(c2ccc(Br)cc2)C1=O)c1cccs1 (centres undefined)	M4 antag 30.5
NC1=NC(=O)C(Cc2ccc(F)cc2)S1 (centres undefined)	none
CC(C)(C)OC(=O)N1CCCC(C(=O)Nc2ccc(C(=O)NC3CC3)cc2)C1 (centres undefined)	none
O=C(Oc1cc2oc(=O)c3c(c2cc1Cl)CCCC3)c1cccs1	none
COc1ccc(C(CNC(=O)c2ccc(NS(=O)(=O)c3ccc(F)c(C)c3)cc2)N2CCCC2)cc1 (centres undefined)	M4 antag 28
O=C(CCc1nnc2n(Cc3ccc(F)cc3)c(=O)c3ccccc3n12)NCCCN1CCOCC1	none
COc1ccc(N2CCN(C(=O)COC(=O)/C=C/c3ccc(OC(F)F)cc3)CC2)cc1	M4 PAM 23
O=C(CCNC(=O)c1ccc(Cl)cc1)NCC(c1ccco1)N1CCCC1 (centres undefined)	none
COc1ccc(C2=NOC(C(=O)NCc3ccc(F)cc3)C2)cc1 (centres undefined)	none
O=C(COC(=O)C1COc2ccccc2O1)Nc1cccc(Cl)c1 (centres undefined)	none
C=CCC(NC(=O)c1ccc(C#N)cc1)C(=O)NCCC (centres undefined)	M5 PAM 19
COCc1c(C(=O)OCC(=O)N2c3ccccc3NC(=O)C2(C)C)oc2ccccc12	M4 antag 27
Cc1cc(C)c2c(N)c(C(=O)NCc3ccco3)sc2n1	M4 PAM 50
O=C(c1ccc(Br)s1)N1CCc2ccccc2C1	M5 PAM 19.1
CSc1ccc(C(O)c2ncc(-c3ccccc3F)[nH]2)cc1 (centres undefined)	none
CC(C)(C)S(=O)N1Cc2cc(C(=O)Nc3ccc(-c4ccccc4)cc3)nc(-c3cccc(-c4cc5ccccc5o4)c3)c2[C@@H]1CCO (some centres undefined)	M4 PAM 20.8
NC(=S)NN=C(c1ccc(F)cc1)C1CC1	none
COc1cccc(CN2CCNC(=O)C2CC(=O)N(C)C2CCOCC2)c1OC (centres undefined)	CHRM5 antagonist 28
COc1ccc(N2CCN(C(=O)COC(=O)/C=C/c3ccc(C(F)(F)F)cc3)CC2)cc1	none
OC(CC#CCN1CCCCC1)(c1ccccc1)c1ccccc1	M4 antag 44
CC1CCN(CCCCOc2ccc(C(C)(C)C)cc2)CC1	M4 antag 30
N#C/C(=C\c1ccccc1O)C(=O)Nc1ccccn1	none
O=C(CN1CCCC1)N1c2ccccc2C=Cc2ccccc21	M4 antag 51.0, CHRM5 antagonist 49.5
O=C(COC(=O)C1COc2ccccc2O1)NC(=O)Nc1ccc2c(c1)OCCO2 (centres undefined)	M4 PAM 23
Cc1cccc(N/C(N)=N/c2nc(C)cc(C)n2)c1	CHRM4 agonist 37
CC(/C=C1\SC(=S)N(CCC(=O)Nc2nc(C)cs2)C1=O)=C\c1ccccc1	none
O=C(COC(=O)CSc1ccc(Cl)cc1)NCCc1ccccc1	M4 PAM 23.6
COCCNC(=O)C(c1ccc(C)o1)N(Cc1ccc(F)cc1)C(=O)Cn1nnc2ccccc21 (centres undefined)	M5 PAM 22
CC1(C)CC(=O)c2cc(C(=O)N3CCCC(C)(C)C3)c(=O)n(-c3ccccc3)c2C1	none
Cc1nn(-c2ccccc2)c(N)c1Sc1cccc([N+](=O)[O-])c1	none
O=C(NCCCNC(=O)c1cnccn1)c1ccc(Cl)c(Cl)c1	M4 antag 60.4
CC(=O)Nc1ccc(NC(=O)CNC(=O)c2cccc(C)c2)cc1	none
CN(C)NC(=S)NC1CCS(=O)(=O)C1 (centres undefined)	M5 PAM 21.1
COc1ncccc1C(=O)N1CCCC(N2CCN(c3cccc(Cl)c3)CC2)C1 (centres undefined)	none

Source: PubChem
